This note sets out measurements from ChEMBL document CHEMBL2424628, “Discovery of potent and selective nonsteroidal indazolyl amide glucocorticoid receptor agonists” (Bioorg Med Chem Lett, 2013).

Holding throughout (type): cell-based
The target in one assay is T1, Glucocorticoid receptor (Homo sapiens, UniProt P04150).
T1 sequence (P04150 whole entry): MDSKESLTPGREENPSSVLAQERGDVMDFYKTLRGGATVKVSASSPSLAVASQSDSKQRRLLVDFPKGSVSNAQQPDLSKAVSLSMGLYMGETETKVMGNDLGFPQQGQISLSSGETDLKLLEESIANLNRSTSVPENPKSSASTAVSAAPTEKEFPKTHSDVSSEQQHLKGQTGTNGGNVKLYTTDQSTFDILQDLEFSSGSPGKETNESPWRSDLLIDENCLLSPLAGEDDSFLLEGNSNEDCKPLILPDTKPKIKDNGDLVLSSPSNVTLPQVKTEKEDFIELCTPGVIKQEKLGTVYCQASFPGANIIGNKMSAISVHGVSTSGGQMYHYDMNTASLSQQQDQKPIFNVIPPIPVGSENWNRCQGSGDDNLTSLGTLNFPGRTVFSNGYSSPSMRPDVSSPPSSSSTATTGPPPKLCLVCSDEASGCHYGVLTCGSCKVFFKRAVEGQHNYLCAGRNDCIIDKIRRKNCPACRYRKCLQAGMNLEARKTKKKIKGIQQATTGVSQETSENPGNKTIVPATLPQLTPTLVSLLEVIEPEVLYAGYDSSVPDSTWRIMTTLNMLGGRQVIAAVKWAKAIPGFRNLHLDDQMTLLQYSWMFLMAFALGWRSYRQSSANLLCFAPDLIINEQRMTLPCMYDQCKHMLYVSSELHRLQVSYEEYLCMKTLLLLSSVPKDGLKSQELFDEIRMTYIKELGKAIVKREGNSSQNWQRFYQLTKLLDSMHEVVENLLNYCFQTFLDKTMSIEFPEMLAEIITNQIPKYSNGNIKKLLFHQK
In words: Agonist activity at glucocorticoid receptor in human A549 cells assessed as inhibition of IL-1beta-induced NF-kappaB dependent E-selectin activation by luciferase reporter gene assay.

The target in assay [1] is T2, Glucocorticoid receptor (Homo sapiens) (UniProt P04150).
T2 sequence (whole entry): T1 sequence (P04150 whole entry)
In words: Agonist activity at glucocorticoid receptor in human A549 cells assessed as inhibition of IL-1beta-induced NF-kappaB dependent E-selectin activation by luciferase reporter gene assay relative to dexamethasone. On the technique in general: Reporter assays use an easily measured gene product as a stand-in for the process of interest.

Assay [2] addresses T2, Glucocorticoid receptor (Homo sapiens). In words: Transactivation of glucocorticoid receptor ligand binding domain (unknown origin) transfected in human HeLa cells assessed as activation of NP-1 by GAL4 luciferase reporter gene assay relative to dexamethasone. The essentials: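 HeLa line (NP-1) stably transfected with a GR ligand binding domain chimera in a GAL4 luciferase reporter system, run in agonist mode. Direct GR-LBD activation read as increased luciferase activity. Means of two or more experiments in triplicate.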

Turning to `CC(C)(C(=O)Nc1nncs1)[C@@H](c1ccccc1)c1ccc2c(cnn2-c2ccc(F)cc2)c1`, on Glucocorticoid receptor, the EC50 was determined as 4 nM. Moreover, the Efficacy in assay [1] came to 86%; in assay [2], 106%.

A word on the EC50: it is the concentration needed to bring the measured effect to its halfway point.
